Rows were chosen to be rich in hits. Some 2.9% of all compounds tested hit in one or more screens of this group.
MEKK2mut PB1 HTS: MEK5 binding signal on mutant MEKK2 PB1, primary screen, biochemical, multiplex bead flow cytometry, Alexa488-MEK5 | AID 1530, 2009 | percent response, % at 10 µM | 290,000 tested, 0.35% active | Alexa488-MEK5 binding to MEKK2 mutant; in the data active means percent response above about 24%, passing the limit was not always enough
MEKK2wt PB1 HTS: modulators of MEK5 binding to wildtype MEKK2, primary screen, biochemical, multiplex bead flow cytometry, Alexa488-MEK5. AID 1531, 2009. Alexa488-MEK5 binding to MEKK2 WT; actives lie on both sides. 290,000 tested, 1.1% active. binding response (% of control), % at 10 µM; in the data active means binding response below about 67% or above about 130%
Dynein cargo inh: inhibitors of GR-EGFP nuclear translocation, primary screen, dynein cargo transport inhibitor project, imaging, high-content, 3617.4 mouse cells. test concentration mostly 20 µM; stimulated with dexamethasone, 1 µM; active compounds read low. z-score, hits read low. 220,000 tested, 0.47% active. AID 1381, 2008;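 active means plate z-score of nuclear minus cytoplasmic receptor signal below a set negative limit, without overly bright fluorescence or cell loss, cut at about -3.5 in these data, passing the limit was not always enough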;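 further: z-score of nuclear minus cytoplasmic ring GR-EGFP intensity difference per well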
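Buffer or medium – tet-free medium with charcoal-stripped serum · Signal – automated 10x imaging of fixed Hoechst-stained cells · Also added – dexamethasone agonist, 1.0 µM final, for 30 min · Incubation – induction 48 h, compound 1 h, agonist 30 min · Read-out – GR-EGFP nuclear translocation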
ATG4B inh: ATG4B protease inhibitors, primary screen, biochemical, fluorescence, uHTS | ATG4B cleavage of LC3-PLA2, NBD-HPC fluorescence, 1 h | inhibition, % at 8.33 µM | 340,000 tested, 0.51% active; in the data active means inhibition above about 40%
Target sequence (Q9Y4P1 whole entry, looked up): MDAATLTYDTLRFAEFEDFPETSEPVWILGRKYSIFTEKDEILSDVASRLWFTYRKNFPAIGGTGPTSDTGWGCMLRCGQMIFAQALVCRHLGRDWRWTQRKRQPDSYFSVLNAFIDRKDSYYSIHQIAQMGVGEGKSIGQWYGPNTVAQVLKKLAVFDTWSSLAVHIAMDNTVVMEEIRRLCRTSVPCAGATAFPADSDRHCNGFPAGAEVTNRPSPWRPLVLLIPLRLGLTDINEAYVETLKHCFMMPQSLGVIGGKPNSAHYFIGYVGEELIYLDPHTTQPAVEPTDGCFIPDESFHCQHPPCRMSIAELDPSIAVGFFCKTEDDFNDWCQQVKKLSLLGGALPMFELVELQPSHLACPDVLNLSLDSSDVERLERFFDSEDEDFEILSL
Beta2AR agonist: beta2AR agonists driving receptor internalization, primary screen, cell-based, FAP fluorogen, flow cytometry; response, % (no concentration beside the values); AID 504454, 2011; Am2.2-beta2AR cells; 340,000 tested, 0.43% active;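 active means response above a set limit, near 3 SD of response in nonfluorescent compounds, cut at about 42% in these data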
MEKK3 PB1 HTS: modulators of MEKK3-MEK5 PB1 binding, primary screen, biochemical, wildtype MEKK3, multiplex bead flow cytometry, Alexa488-MEK5; bead-based flow cytometry, Alexa488-MEK5 binding to MEKK3; actives lie on both sides; 0 = blocked by unlabeled MEK5, 100 = vehicle; 290,000 tested, 1.4% active; binding response (% of control), % at 10 µM; Mitogen-activated protein kinase kinase kinase 3 (Homo sapiens), Q99759; AID 1529, 2009;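 active means binding response more than 3 SD above or below the average of its plate-row segment, actives on both sides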;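 further: Alexa488 bead fluorescence after subtracting the streptavidin-only scavenger bead signal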
B2AR ag CP1: beta2AR agonists via receptor internalization, confirmation, cell-based, FAP fluorogen, flow cytometry, single point, cherry pick 1; shares compounds with Beta2AR agonist; Am2.2-beta2AR cells, FAP surface receptor; active compounds read low; percent response (surface receptor), % at 10 µM; 1,100 tested, 25% active; AID 540358, 2011;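 active means surface receptor percent response at or below 58%, roughly 3 SD from nonfluorescent compounds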
B2AR FAP counter: flagged in Am2.2 fluorescence counterscreen for beta-2AR agonists. shares compounds with Beta2AR agonist. Am2.2 cells, FAP fluorogen flow cytometry; active compounds read low. calls only at 10 µM. 1,100 tested, under 10 active. AID 588765;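 active means percent response below a set limit in fluorescence channel 1 and below 50% in channel 8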
The depositor's hits bear a star; i = inactive; . = no result shown; + = active, no number; ! = a repeat was not active.

SMILES | MEKK2mut PB1 HTS | MEKK2wt PB1 HTS | Dynein cargo inh | ATG4B inh | Beta2AR agonist | MEKK3 PB1 HTS | B2AR ag CP1 | B2AR FAP counter
O=C(NCc1ccc(S(=O)(=O)Nc2ccccc2Cl)s1)c1ccccc1 | -11.0 | 97.0 | 0.138 | -2.3 | -4.1 | 94.0 | . | .
COc1ccc(NC(=O)c2cccc(N3C(=O)c4cccc([N+](=O)[O-])c4C3=O)c2)cc1 | 5.0 | 106.0 | . | -1.6 | -3.7 | 106.0 | 91.0 | i
O=C(Nc1ccccc1C(=O)O)c1cccc(N2C(=O)c3ccccc3C2=O)c1 | 5.0 | 102.0 | . | 2.6 | -10.2 | 104.0 | 78.7 | i
CN(C(=O)c1ccc(NC(=O)Cc2cccc(NC(=O)C3CCN(C(=O)C4CCCCC4)CC3)c2)cc1)C1CCCC1 | . | . | . | -13.3 | 54.1* | . | 92.4 | i
COc1ccc(CNCCC(c2ccc(F)cc2)c2ccc(OC)cc2)cc1 (stereo not drawn) | 3.0 | 140.0* | 1.42 | 5.9 | 34.6 | 100.0 | 87.7 | i
O=C(NC1CCc2ccccc21)c1cc(COc2cncc(Cl)c2)on1 (stereo not drawn) | 8.0 | 103.0 | . | 13.7 | 5.4 | 98.0 | 123.2 | i
CCN(C1CCCCC1)S(=O)(=O)c1ccc(S(=O)(=O)N(CC(=O)Nc2ccccc2)C2CC2)cc1 | 3.0 | 109.0 | -0.384 | -2.2 | -6.2 | 100.0 | . | .
O=C(CCc1ccc(S(=O)(=O)N2CCOCC2)cc1)Nc1nc(COc2ccccc2)cs1 | . | . | -0.743 | -15.1 | 62.4* | . | 20.0* | i
CCC1CCCCN1CCCNC(=O)c1ccc(/C=C2/Sc3ccccc3NC2=O)cc1 (stereo not drawn) | 15.0 | 151.0* | . | -6.9 | 43.9* | 104.0 | 107.8 | i
Cc1cc(S(=O)(=O)N2CCOCC2)ccc1OCC(=O)Nc1ccccc1C(F)(F)F | 1.0 | 98.0 | . | -0.2 | -1.2 | 103.0 | 97.4 | i
Cc1ccc(C(C)NC(=O)c2ccc3c(c2)OCO3)cc1C (stereo not drawn) | 9.0 | 110.0 | . | 1.0 | -11.8 | 108.0 | . | .
CC(=O)Nc1ccc(S(=O)(=O)N2CCC(NC(=O)C(Cc3ccc(C)cc3)NC(C)=O)CC2)cc1 (stereo not drawn) | -4.0 | 102.0 | . | -0.9 | 2.0 | 100.0 | . | .
Cc1ccc(NC(=O)C(c2ccc(Cl)cc2)N2CCCCC2)cc1 (stereo not drawn) | 5.0 | 113.0 | 0.275 | 2.6 | 46.8* | 105.0 | 35.8* | i
CC(C)NCC(O)c1cc(O)cc(O)c1 (stereo not drawn) | 1.0 | 95.0 | -1.16 | -1.8 | 0.1 | 101.0 | 93.3 | i
Cc1cc(C(C)(C)C)oc1C(=O)N(CC(=O)NC1CCCC1)Cc1ccccc1Cl | 8.0 | 99.0 | 0.0288 | 7.6 | 6.7 | 104.0 | . | .
O=C(NCCCn1ccnc1)c1ccc(Br)s1 | 4.0 | 105.0 | . | 7.0 | 0.0 | 105.0 | . | .
CCS(=O)(=O)c1ccc(O)c(NC(=O)COc2ccc(OC)cc2)c1 | -2.0 | 96.0 | -1.18 | -5.1 | -3.4 | 90.0 | . | .
Cc1nnsc1C(=O)NNS(=O)(=O)c1ccccc1 | 8.0 | 104.0 | 1.24 | -10.5 | 3.6 | 102.0 | . | .
CNc1nc(NCc2ccccc2)c2ccccc2n1 | 13.0 | 124.0 | . | 0.9 | 4.6 | 94.0 | . | .
CCn1c(-c2ccc(-c3ccccc3)cc2)c[nH]c1=S | 1.0 | 98.0 | -1.03 | -9.3 | 5.7 | 96.0 | . | .
COc1ccc(C2/C=C\CN(C(=O)c3ccccc3)CC(=O)N2Cc2cccc(F)c2)cc1 (stereo not drawn) | . | . | . | -4.7 | 3.9 | . | 100.8 | i
Cc1nc(NC(=O)CSc2nnc(-c3ccccc3)c(-c3ccccc3)n2)c(Cl)cc1Cl | 22.0 | 97.0 | -0.331 | 23.2 | 47.6* | 113.0 | 73.3 | i
Cc1ccc(C)n1-c1nccc(-c2cccs2)n1 | . | . | -0.865 | 4.4 | 5.8 | . | . | .
Cc1cc(N2CCN(C)CC2)ccc1NC(=O)c1c2c(nc3ccccc13)CCN(Cc1ccccc1)C2 | 0.0 | 106.0 | 1.14 | -5.0 | 50.6* | 106.0 | 11.1* | +
CCc1cc(Cn2nc(-c3ccccc3)cc2C(=O)NCc2cccs2)on1 | . | . | . | 1.4 | -2.1 | . | . | .
SMILES | MEKK2mut PB1 HTS | MEKK2wt PB1 HTS | Dynein cargo inh | ATG4B inh | Beta2AR agonist | MEKK3 PB1 HTS | B2AR ag CP1 | B2AR FAP counter
C[C@@H](NCCc1ccc(O)cc1)[C@@H](O)c1ccc(O)cc1 | 5.0 | 117.0 | . | 2.7 | 9.7 | 115.0 | 95.8 | i
CCOC(=O)C1=C(C)N(c2ccc(Cl)cc2)C(=O)NC1c1cccc([N+](=O)[O-])c1 (stereo not drawn) | 1.0 | 98.0 | -0.482 | 2.4 | -5.7 | 99.0 | . | .
COc1ccc(CN(C(=O)CN2C(=O)c3ccccc3S2(=O)=O)C(C(=O)NCC2CCCO2)c2ccco2)cc1 (stereo not drawn) | -2.0 | 99.0 | . | 4.3 | 3.9 | 99.0 | . | .
Cc1ccc(NC(=O)C(c2ccc(Cl)cc2)N2CCOCC2)cc1 (stereo not drawn) | -19.0 | 70.0 | 1.85 | -5.2 | 47.8* | 76.0 | 46.5* | i
O=C(COC(=O)c1cc(=O)[nH]c(=O)[nH]1)NCc1ccccc1 | 17.0 | 109.0 | 1.88 | -9.2 | 4.6 | 99.0 | . | .
CCOc1ccccc1NC(=O)CSc1nnc2ccc(-c3ccncc3)nn12 | -4.0 | 98.0 | 0.313 | -7.7 | 5.2 | 103.0 | . | .
O=S(=O)(Nc1nc2ccccc2nc1NCC1CCCO1)c1cccc(Cl)c1 (stereo not drawn) | 15.0 | 112.0 | -0.25 | -1.4 | 0.9 | 120.0 | . | .
CC(NC(=O)c1cc(COc2ccc3ncccc3c2)on1)c1ccc(F)cc1 (stereo not drawn) | -2.0 | 92.0 | -0.391 | 2.3 | 44.7* | 95.0 | 57.4* | i
CCCCc1nnc(SC(C)C(=O)Nc2nccs2)n1C (stereo not drawn) | -6.0 | 97.0 | . | -0.7 | -3.1 | 99.0 | . | .
Nc1ccc(-c2nc3nc(N)nc(N)c3nc2-c2ccc(N)cc2)cc1 | 12.0 | 104.0 | 1.27 | 2.4 | 1.4 | 97.0 | . | .
COc1ccc(C(CCNCc2ccc(F)cc2)c2ccc(F)cc2)cc1 (stereo not drawn) | 5.0 | 128.0 | -0.553 | 6.6 | 41.6 | 99.0 | 103.6 | i
Cc1ccccc1OCC(=O)N/N=C/c1ccc(N2CCOCC2)o1 | -3.0 | 99.0 | . | 4.4 | 6.1 | 100.0 | . | .

Source: PubChem
